Data taken from ChEMBL document CHEMBL1157206 (Bioorg Med Chem, 2008).

How the values were obtained:
[1] = Cytotoxicity against human primary fibroblasts by resazurin reduction test; assay type: cell-based; details: Fibroblast
Procedure, shortened: (§1)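 Cells seeded at 5 × 10³ per well and allowed to adhere 16 h. Compounds are made up from DMSO stocks, with DMSO held at 0.5% (v/v) at every concentration, and added as a 4× solution in MEM. Continuous exposure lasts 48 h. Resazurin at 25 µg/mL in MEM without serum or phenol red is then given for 1 h at 37 °C, 5% CO₂. Fluorescence is read at ex 530/em 590 nm. IC50 comes from the blank-subtracted concentration–response curve, expressed as percent of control wells.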

PC-3 = assay: Cytotoxicity against human PC3 cells by resazurin reduction test; assay type: functional, cell-based; procedure, shortened: as §1
MCF7 = assay: Cytotoxicity against human MCF7 cells by resazurin reduction test; assay type: functional, cell-based; procedure, shortened: as §1
A549 = assay: Cytotoxicity against human A549 cells by resazurin reduction test; assay type: functional, cell-based; procedure, shortened: as §1
DLD-1 = assay: Cytotoxicity against human DLD1 cells by resazurin reduction test; assay type: functional, cell-based; procedure, shortened: as §1
[2] = Cytotoxicity against human M4Beu cells by resazurin reduction test; assay type: functional, cell-based; procedure, shortened: as §1
PA-1 = assay: Cytotoxicity against human PA1 cells by resazurin reduction test; assay type: functional, cell-based; procedure, shortened: as §1
L929 [3] = assay: Growth inhibition in mouse L929 cells after 48 hrs; assay type: functional; set-up: concentration or dose not given beside the values
L929 [4] = assay: Effect on oxidative stress in mouse L929 cells assessed as glutathione depletion at 50 uM after 4 hrs; assay type: functional
Procedure, shortened: (§2)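 L929 cells seeded at 5 × 10³ per well and grown 48 h to about 90% confluence. Treatment runs in HBSS/15 mM Hepes pH 7.4 for 4 h at 37 °C. Cells are then washed and incubated 15 min with 7.5 µM monochlorobimane before the fluorescence read. Depletion counts as significant below 80% of control. Positive control is 100 µM diethylmaleate.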

L929 [5] = assay: Effect on oxidative stress in mouse L929 cells assessed as glutathione depletion at 6.25 uM after 4 hrs; assay type: functional; procedure, shortened: as §2
L929 [6] = assay: Effect on oxidative stress in mouse L929 cells assessed as ROS production at 12.5 uM after 4 hrs by 2',7'-dichlorofluorescein-diacetate assay; assay type: functional
Procedure, shortened: (§3)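 L929 cells seeded at 5 × 10³ per well and grown 48 h to about 90% confluence. Cells are loaded with 20 µM DCFH-DA in HBSS/15 mM Hepes pH 7.4 for 1 h at 37 °C, washed, then treated in the same buffer at 37 °C. Fluorescence is read after 4 h at 485/530 nm and expressed as percent of control. Above 150% counts as significant; 100 µM tert-butyl hydroperoxide serves as positive control.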

L929 [7] = assay: Effect on oxidative stress in mouse L929 cells assessed as cytolysis at 50 uM after 4 hrs by calcein-AM assay; assay type: functional
Procedure, shortened: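 L929 cells seeded at 5 × 10³ per well and grown 48 h to about 90% confluence. Cells are washed with HBSS/Hepes, then exposed 4 h at 37 °C in complete medium with 0.5% DMSO vehicle, in triplicate. Tween 80 is the lysis control. Detached cells are checked by microscopy, then 4 µM calcein-AM is added for 1 h and read at ex 485/em 530 nm. Percent intact cells = (sample − 100%-lysis background)/(vehicle − background) × 100.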

L929 [8] = assay: Effect on oxidative stress in mouse L929 cells assessed as ROS production at 25 uM after 4 hrs by 2',7'-dichlorofluorescein-diacetate assay; assay type: functional; procedure, shortened: as §3
L929 [9] = assay: Effect on oxidative stress in mouse L929 cells assessed as ROS production at 6.25 uM after 4 hrs by 2',7'-dichlorofluorescein-diacetate assay; assay type: functional; procedure, shortened: as §3

Compound	IC50 [1] [µM]	IC50 (PC-3) [µM]	IC50 (MCF7) [µM]	IC50 (A549) [µM]	IC50 (DLD-1) [µM]	IC50 [2] [µM]	IC50 (PA-1) [µM]	inhibition (INH) (L929 [3]) [%]	Activity (L929 [4])	Activity (L929 [5])	Activity (L929 [6])	Activity (L929 [7])	Activity (L929 [8])	Activity (L929 [9])
CC(=O)OC[C@H]1O[C@@H](NC(=O)CCNC(=O)CCCc2ccc(N(CCCl)CCCl)cc2)[C@H](F)[C@@H](OC(C)=O)[C@@H]1OC(C)=O	7	3.7	13	9.2	11	15	0.24	50	<=80%	–	–	–	–	–
CC(=O)OC[C@H]1O[C@@H](Oc2ccc(NC(=O)CCCc3ccc(N(CCCl)CCCl)cc3)cc2)[C@H](F)[C@@H](OC(C)=O)[C@@H]1OC(C)=O	> 50	11	26	1.9	10	> 50	0.76	–	–	<=80%	–	–	–	–
CC(=O)OC[C@H]1O[C@@H](NC(=O)CCCc2ccc(N(CCCl)CCCl)cc2)[C@H](F)[C@@H](OC(C)=O)[C@@H]1OC(C)=O	11	4.4	27	5.4	7.1	27	1.3	–	–	–	–	–	–	–
CC(=O)OC[C@H]1O[C@@H](NC(=O)NCCCc2ccc(N(CCCl)CCCl)cc2)[C@H](F)[C@@H](OC(C)=O)[C@@H]1OC(C)=O	13	4	26.4	8	7	27	0.6	40	–	–	>=150%	–	–	–
CC(=O)OC[C@H]1O[C@@H](NC(=O)c2ccc(NC(=O)CCCc3ccc(N(CCCl)CCCl)cc3)cc2)[C@H](F)[C@@H](OC(C)=O)[C@@H]1OC(C)=O	4	1.4	5	2.7	3	7	0.3	50	<=80%	–	–	<=80%	–	–
CC(=O)OC[C@H]1O[C@@H](Oc2ccc(NC(=O)CNC(=O)CCCc3ccc(N(CCCl)CCCl)cc3)cc2)[C@H](F)[C@@H](OC(C)=O)[C@@H]1OC(C)=O	16	8	14	10	6	14	1.6	40	–	–	–	–	–	–
CC(=O)OC[C@H]1O[C@@H](NC(=O)CNC(=O)CCCc2ccc(N(CCCl)CCCl)cc2)[C@H](F)[C@@H](OC(C)=O)[C@@H]1OC(C)=O	4.1	10	8	5	4	6.8	1	70	–	–	–	–	>=150%	–
O=C(O)CCCc1ccc(N(CCCl)CCCl)cc1 [CHLORAMBUCIL]	99	–	> 100	43	47	> 100	2.8	30	–	<=80%	–	–	–	>=150%
CC(=O)OC[C@H]1O[C@@H](NC(=O)CCCNC(=O)CCCc2ccc(N(CCCl)CCCl)cc2)[C@H](F)[C@@H](OC(C)=O)[C@@H]1OC(C)=O	4.1	3	12	13	9	9	0.27	50	–	–	–	–	–	>=150%
